Experiments:
[1] = test system: Acinetobacter baumannii; assay: Antibacterial activity against Acinetobacter baumannii ATCC 19606 assessed as reduction in microbial growth after 18 hrs by resazurin dye based assay; format: functional; settings: ATCC 19606 = CIP 70.34 = JCM 6841
How it was run: (§1)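 Bacteria grown overnight at 37 °C in LB, NB or MHB, diluted 40-fold into MHB and grown 1.5-2 h to mid-log phase. Inoculum 5 × 10^5 CFU/mL (final), 2-fold serial dilutions, final range 0.008-32 µg/mL, in duplicate. […] Colistin as positive control, Z'-factor >0.4 for plate QC.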

[2] = test system: Klebsiella pneumoniae; assay: Antibacterial activity against Klebsiella pneumoniae ATCC 700603 assessed as reduction in microbial growth after 18 hrs by resazurin dye based assay; format: functional; how it was run: as §1
[3] = test system: Candida albicans; assay: Antifungal activity against Candida albicans ATCC 90028 assessed as reduction in microbial growth after 36 hrs by absorbance at OD530; settings: ATCC 90028, 36 h
[4] = test system: Escherichia coli; assay: Antibacterial activity against Escherichia coli ATCC 25922 assessed as reduction in microbial growth after 18 hrs by resazurin dye based assay; format: functional; how it was run: as §1
[5] = test system: Pseudomonas aeruginosa; assay: Antibacterial activity against Pseudomonas aeruginosa ATCC 27853 assessed as reduction in microbial growth after 18 hrs by resazurin dye based assay; format: functional; how it was run: as §1
[6] = test system: Staphylococcus aureus; assay: Antibacterial activity against methicillin-resistant Staphylococcus aureus ATCC 43300 assessed as reduction in microbial growth after 18 hrs by resazurin dye based assay; format: functional
How it was run: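 Overnight culture at 37 °C, diluted 40-fold in MHB and grown 1.5-2 h to mid-log. Inoculum 5 × 10^5 CFU/mL. Two-fold serial dilutions, final 0.008-32 µg/mL, in duplicate. […] Vancomycin served as the Gram-positive standard.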

[7] = test system: Pseudomonas aeruginosa; assay: Potentiation of doxycycline-induced antibacterial activity against Pseudomonas aeruginosa ATCC 27853 assessed as complete reduction in visible microbial growth after 18 hrs in presence of 4.5 uM doxycycline by two fold serial dilution method; format: functional
How it was run: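 Adjuvant test by broth dilution: inoculum 5 × 10^5 CFU in 200 µL MHB. Two-fold serial dilutions of each derivative were given with doxycycline fixed at 2 µg/mL. After 18 h at 37 °C, the value recorded was the lowest adjuvant concentration giving complete absence of visible growth. Three independent repeats.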

[8] = test system: Cryptococcus neoformans; assay: Antifungal activity against Cryptococcus neoformans ATCC 208821 assessed as reduction in microbial growth after 36 hrs by resazurin dye based assay; format: functional
How it was run: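 Yeast grown 3 days on YPD agar at 30 °C and diluted in YNB broth to 2.5 × 10^3 CFU/mL. Compounds at 0.008-32 µg/mL final, 2-fold dilutions, in duplicate. After 36 h at 35 °C without shaking, resazurin added at 0.006% final for a further 3 h; MIC read as absorbance at OD570-600. Fluconazole as positive control.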

Measured: MIC

COc1cc(NC(=O)CCC(=O)NCCCNCCCCCCCCNCCCNC(=O)CCC(=O)Nc2cc(OC)cc3cccnc23)c2ncccc2c1
300 µM: [7]
> 32 µM: all other assays above

O=C(CCC(=O)Nc1ccc2ncccc2c1)NCCCNCCCCCCCCCCNCCCNC(=O)CCC(=O)Nc1ccc2ncccc2c1
517 µM: [7]
> 33.1 µM: all other assays above

O=C(CCC(=O)Nc1cccc2ncccc12)NCCCNCCCCCCCCCCNCCCNC(=O)CCC(=O)Nc1cccc2ncccc12
517 µM: [7]
> 33.1 µM: all other assays above

O=C(CCC(=O)NCc1ccccn1)NCCCNCCCCCCCCCCNCCCNC(=O)CCC(=O)NCc1ccccn1
559 µM: [7]
> 35.8 µM: all other assays above

O=C(CCC(=O)Nc1cccc2ncccc12)NCCCNCCCCNCCCNC(=O)CCC(=O)Nc1cccc2ncccc12
300 µM: [7]
> 36.2 µM: all other assays above

COc1cc(NC(=O)CCC(=O)NCCCNCCCCNCCCNC(=O)CCC(=O)Nc2cc(OC)cc3cccnc23)c2ncccc2c1
200 µM: [7]
> 33.9 µM: all other assays above

O=C(CCC(=O)Nc1ccc2ccccc2n1)NCCCNCCCCCCCCCCNCCCNC(=O)CCC(=O)Nc1ccc2ccccc2n1
517 µM: [7]
> 33.1 µM: all other assays above

O=C(CCC(=O)Nc1ccc2ccccc2n1)NCCCNCCCCNCCCNC(=O)CCC(=O)Nc1ccc2ccccc2n1
566 µM: [7]
> 36.2 µM: all other assays above

COLISTIN
0.1 µM: [4]
0.2 µM: [1] | [2] | [5]

O=C(CCC(=O)NCc1ccccn1)NCCCNCCCCNCCCNC(=O)CCC(=O)NCc1ccccn1
617 µM: [7]
> 39.5 µM: all other assays above

C[C@H]1c2cccc(O)c2C(=O)C2=C(O)[C@]3(O)C(=O)C(C(N)=O)=C(O)[C@@H](N(C)C)[C@@H]3[C@@H](O)[C@@H]21 [DOXYCYCLINE]
> 45 µM: [5]

O=C(CCC(=O)Nc1cccc2cccnc12)NCCCNCCCCCCNCCCNC(=O)CCC(=O)Nc1cccc2cccnc12
100 µM: [7]
17.6 µM: [6]
> 35.1 µM: all other assays above

CN[C@H](CC(C)C)C(=O)N[C@H]1C(=O)N[C@@H](CC(N)=O)C(=O)N[C@H]2C(=O)N[C@H]3C(=O)N[C@H](C(=O)N[C@H](C(=O)O)c4cc(O)cc(O)c4-c4cc3ccc4O)[C@H](O)c3ccc(c(Cl)c3)Oc3cc2cc(c3O[C@@H]2O[C@H](CO)[C@@H](O)[C@H](O)[C@H]2O[C@H]2C[C@](C)(N)[C@H](O)[C@H](C)O2)Oc2ccc(cc2Cl)[C@H]1O [VANCOMYCIN]
0.7 µM: [6]

OC(Cn1cncn1)(Cn1cncn1)c1ccc(F)cc1F [FLUCONAZOLE]
0.4 µM: [3]
26 µM: [8]
